Source: PubChem
Hits are enriched below; roughly 0.7% of the tested compounds scored in any of these assays.
FXN GAA850 act: FXN promoter activators, primary screen, cell-based, luciferase luminescence, HEK293 lucGAA850; activation, % at 6 µM; HEK293 lucGAA850 FXN promoter luciferase reporter, 24 h; percent of 10 µM SAHA response; AID 540364, 2011; 360,000 compounds, 0.56% hits;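 active means activation above the average of all compounds screened plus 3 SD, cutoff fixed separately per campaign, cut at about 7.5% in these data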
procasp3 activ: activators of human procaspase-3 D3A mutant, primary screen, biochemical, absorbance, PC-3 D3A mutant, single concentration; Caspase-3 (Homo sapiens), P42574; recombinant procaspase-3 D3A, Ac-DEVD-pNA absorbance 405 nm; activation, % at 8.5 µM; 330,000 compounds, 0.11% hits;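 active means activation above the mean of all tested compounds plus 3 SD, cut at about 21% in these data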
Target sequence (P42574 whole entry D9A/D28A/D175A): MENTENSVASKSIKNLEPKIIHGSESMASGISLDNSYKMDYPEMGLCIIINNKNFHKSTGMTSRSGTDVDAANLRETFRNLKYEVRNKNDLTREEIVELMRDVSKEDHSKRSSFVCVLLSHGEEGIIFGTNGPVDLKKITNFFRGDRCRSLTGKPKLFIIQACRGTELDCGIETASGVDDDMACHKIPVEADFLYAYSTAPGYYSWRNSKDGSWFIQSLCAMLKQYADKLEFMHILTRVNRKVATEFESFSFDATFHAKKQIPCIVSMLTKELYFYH
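Test system: Procaspase-3 D3A mutant; medium: Zinc-free HEPES/NaCl buffer with 0.01% Triton X-100 at pH 7.4; reagent: DEVD-pNA substrate; doses: one concentration, 8.5 µM nominal, 0.8% DMSO; times: 1 h preincubation plus 2 h reaction at 25 °C; signal: Epi-absorbance at 405 nm of released p-nitroaniline, 0 and 120 min; replicates: singlicate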
proCasp7 act: procaspase-7 activators, primary screen, counter-screen for procaspase-3 activator project, biochemical, absorbance, HTS, human. Caspase-7 (Homo sapiens), P55210. recombinant procaspase-7, Ac-DEVD-pNA absorbance 405 nm; D23A/D198A/D206A triple mutant, cannot self-cleave; scale: DMSO 0, 5 µM enzyme 100. activation, % at 8.5 µM. 330,000 compounds, 0.093% hits. AID 463210, 2010;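 active means percent activation above the screen-wide mean plus 3 SD, cut at about 25% in these data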
Target sequence (P55210 whole entry D23A/D198A/D206A): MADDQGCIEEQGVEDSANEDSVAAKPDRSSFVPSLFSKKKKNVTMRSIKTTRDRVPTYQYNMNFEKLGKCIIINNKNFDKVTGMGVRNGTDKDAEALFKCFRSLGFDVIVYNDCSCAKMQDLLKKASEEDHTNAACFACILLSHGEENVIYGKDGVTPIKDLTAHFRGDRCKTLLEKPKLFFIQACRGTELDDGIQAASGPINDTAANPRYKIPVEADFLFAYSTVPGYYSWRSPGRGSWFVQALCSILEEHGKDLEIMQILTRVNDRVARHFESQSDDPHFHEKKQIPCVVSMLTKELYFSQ
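System: Procaspase-7 triple mutant (PC-7 D3A); measure: % activation from two-timepoint absorbance difference, scaled to controls; times: 1 h compound preincubation, 2 h substrate cleavage, 25 °C; also added: Ac-DEVD-pNA substrate, 400 µM as added; measured by: Epi-absorbance of released pNA at 405 nm, two timepoints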
GAA30 counter: GAA30 FXN promoter activators, confirmation, counter-screen for GAA850 frataxin promoter activator project, cell-based, luminescence, HEK293, lucGAA30, triplicate | activation, % at 6 µM | 1,900 compounds, 66% hits | shares compounds with FXN GAA850 act | HEK293 lucGAA30 FXN promoter luciferase, 24 h; DMSO = 0%, 5 µM ipriflavone = 100%;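 active means mean activation above the mean of solvent-only control wells plus 3 SD, cut at about 22% in these data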;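 further: counterscreen of GAA850 promoter hits where activity marks nonselective or luminescence artifacts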
FXN GAA850 conf: FXN GAA850 promoter activators in reporter cells, confirmation, cell-based, luminescence, HEK293 lucGAA850, triplicate | AID 588351, 2011 | 1,900 compounds, 86% hits | HEK293 lucGAA850 FXN promoter luciferase reporter, 24 h; 100% = activation by SAHA | shares compounds with FXN GAA850 act | activation, % at 6 µM;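 active means mean activation above a set limit taken from the primary screen, cut at about 8% in these data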
Hits are given with their value; – = inactive; · = not tested or not shown.

SMILES	FXN GAA850 act	procasp3 activ	proCasp7 act	GAA30 counter	FXN GAA850 conf
COc1ccc(Br)c(Cn2c(C)c(C(=O)NCc3ccccc3C(F)(F)F)sc2=O)c1	–	·	·	·	·
CCOC(=O)c1c(C)[nH]c(C(=O)OCC(=O)NCc2ccc(OC)c(OC)c2)c1C	–	–	–	·	·
CCOC(=O)c1sc(Nc2ccccc2)nc1C	–	–	–	·	·
O=[N+]([O-])c1ccc2c(c1)/C(=N\O)c1ccccc1-2	–	–	–	·	·
Cc1ccc(O)c(-n2nc3ccccc3n2)c1	9.2	–	–	114	35
CSc1ccccc1OCc1cc(C(=O)NCCN2CCCc3ccccc32)no1	–	–	–	·	·
Cc1cccc(OCC2CCCN(Cc3nc(C4CC4)no3)C2)c1 (stereo unspecified)	–	–	–	·	·
COc1ccc2c(c1)Cc1sc(NC(C)=O)nc1-2	8.2	–	–	111	32
CCCCOC(=O)/C=C/c1ccc(OC(=O)OC)c(OC(=O)OC)c1	10	–	–	63	32
COc1cc(CCC(=O)Nc2ccc(S(=O)(=O)NC3=NCCCCC3)cc2)cc(OC)c1OC	–	–	–	·	·
Fc1ccc(Nc2ccc(-c3ccc(F)cc3)nn2)cc1	–	–	–	·	·
O=C(COC(=O)c1ccccc1F)NCc1ccc2c(c1)OCO2	–	–	–	·	·
Nc1cccc(Oc2ccc3c(c2)C(=O)N(CC2CCCO2)C3=O)c1 (stereo unspecified)	–	–	–	·	·
CC(C)N1C(=O)S/C(=C/c2ccc3c(c2)n(C)c(=O)n3C)C1=O	–	–	–	·	·
O=C(CSc1nc2nn(-c3ccccc3)c(=O)c-2c2n1CCCCC2)Nc1cccc(F)c1	–	–	–	·	·
Cc1ccc2c(CN3CC(C)CC(C)C3)cc(=O)oc2c1 (stereo unspecified)	–	–	–	·	·
CC1CCC2(CC1)NC(=O)N(NC(=O)CCc1c[nH]c3ccccc13)C2=O (stereo unspecified)	–	·	·	·	·
C[C@@H]1CN([C@H](C)CO)C(=O)CCCn2nncc2CO[C@H]1CN(C)C(=O)c1ccncc1	–	·	·	·	·
COC(=O)c1c(C)[nH]c(C(=O)CSc2ccc(Cl)cc2)c1C	8.3	–	–	114	35
O=C1CC(c2ccco2)Sc2nc3ccccc3n21 (stereo unspecified)	8.3	–	–	84	22
Cc1ccc(/C=N/NC(=O)C(C)Oc2ccccc2[N+](=O)[O-])s1 (stereo unspecified)	11	–	–	26	–
Cc1cc(C)cc(N=Cc2ccc([N+](=O)[O-])s2)c1	16	–	–	–	–
Clc1ccc(Nc2nc(-c3ccncc3)cs2)cc1	–	–	–	·	·
c1ccc(-c2nn3c(Cn4nnc5ccccc54)nnc3s2)nc1	–	–	–	·	·
Cc1ccc(CNC(=O)c2ccc(COc3ccccc3)cc2)cc1	–	–	–	·	·
SMILES	FXN GAA850 act	procasp3 activ	proCasp7 act	GAA30 counter	FXN GAA850 conf
O=C(CN1CCN(Cc2ccccc2F)C1=O)NCc1cccnc1	13	–	–	–	–
COc1ccccc1CNC(=O)C(=O)Nc1ccc(C(=O)N2CCC(C)CC2)cc1	–	–	–	·	·
CCN1C(=O)[C@H]2[C@@H](c3ccc(C)cc3)N3C(=O)N(c4ccc(OC)cc4)C(=O)[C@@]3(CC)[C@H]2C1=O	–	–	–	·	·
COc1cc(-c2cnc3c(NC=O)cc(-c4cccc(C(=O)NCCN(C)C)c4)cn23)cc(OC)c1OC	–	·	·	·	·
Cc1ccc2cc(C#N)c(SCC(=O)NCc3ccco3)nc2c1	–	–	–	·	·
COc1ccc2c(c1)Cc1sc(NC(=O)c3ccco3)nc1-2	–	–	–	·	·
N=c1sccn1CC(=O)NC(c1ccccc1)c1ccccc1	–	–	–	·	·
O=C(CSCC(=O)Nc1cccc2ccccc12)Nc1cccc2ccccc12	14	–	–	23	–
Cc1cccc(N=Nc2ccc(O)c3ncccc23)c1	12	–	–	–	–
C/C(=N\NC(=O)c1ccccc1)C1C2C=CC(C2)C1(C)C (stereo unspecified)	–	–	–	·	·
O=C(/C=C/c1ccc(O)c(O)c1)OC(Cc1ccc(O)c(O)c1)C(=O)O (stereo unspecified)	–	–	–	·	·
OC(c1ccc(F)c(F)c1)c1nc(-c2ccc3c(c2)OCO3)cs1 (stereo unspecified)	–	·	·	·	·
CC(=O)Nc1cccc(OCC(=O)Nc2sccc2C(N)=O)c1	9.8	–	–	109	36
CC(OC(=O)c1ccccc1C(=O)N(C)C1CCCCC1)C(=O)NC1(C#N)CCCCC1 (stereo unspecified)	–	–	–	·	·
COCCN1C(=O)N[C@@H](c2cccc(F)c2)C(C(C)=O)=C1C	–	–	–	·	·
O=S(=O)(NCC(Nc1ccc(Cl)cc1)c1ccccc1)c1ccc(Cl)cc1 (stereo unspecified)	8.5	–	–	–	10.0
O=C(Nc1ccon1)c1cc2c(s1)CCCCCC2	8.8	–	–	112.8	36.1
CC1CN(Cc2ccccc2)c2nc3c(c(=O)n(CC(N)=O)c(=O)n3C)n2C1 (stereo unspecified)	–	–	–	·	·
Nc1cc2c(cc1Cl)-c1ccc([N+](=O)[O-])cc1C2=NO	9.5	·	·	75	40
COc1ccc([C@@H]2[C@@H]3C(=O)N(C(C)(C)C)C(=O)[C@@H]3[C@]3(Cc4ccccc4)C(=O)N(c4ccc(OC)cc4)C(=O)N23)cc1	–	–	–	·	·
O=C(CSc1nnc(CNC(=O)c2cccc(C(F)(F)F)c2)o1)NC1CCCCC1	–	–	–	·	·
O=C(O)c1ccc(N=Nc2c(O)[nH]c3ccc(Br)cc23)cc1	–	–	–	·	·
CCCc1cc(C(=O)Nc2cc(C)ccc2O)no1	10	–	–	91	43
Cc1ccc(-c2cn(-c3ccccc3)c(SCC(N)=O)n2)cc1C	–	–	–	·	·
CCNc1nc(OC)nc(N(OC)S(=O)(=O)c2ccc(C)cc2)n1	–	–	–	·	·
Brc1ccccc1OCCCn1cnc2ccccc21	8.7	–	–	101	36
CCC(C(=O)OCC(=O)N(CC)c1c(N)n(Cc2ccccc2)c(=O)[nH]c1=O)c1ccccc1 (stereo unspecified)	–	–	–	·	·
ON=C1c2ccccc2-c2ccc(Br)cc21	–	·	·	·	·
